According to ChEMBL document CHEMBL1687827, “Profiling the Aspergillus fumigatus proteome in response to caspofungin” (2011):
The source made the active and inactive calls. The rule behind the calls is not given here.

Legend:
[1] = test system: Aspergillus fumigatus; assay: Induction of change in ribosomal protein L35, putative protein level in iTRAQ114 labelled secreted fraction of drug-susceptible Aspergillus fumigatus KU80 delta-akuB at 0.12 ug/ml after 24 hrs in YPD medium by MS (MS/MS) analysis relative to control; assay type: functional
In short: (§1)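 Conidia (1 × 10⁵/ml) grown in YPD, 37°C, 225 rpm, ± 0.12 μg/ml caspofungin; filtrate taken as secreted fraction, French-press lysate 5,000 × g pellet as cell wall/plasma membrane. Trypsin digests 8-plex iTRAQ-labelled (drug-free channels as references), pooled, 2D-chromatography, MS/MS. Median-normalized; protein ratio = median of unique-peptide ratios, log2 normalized.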

[2] = test system: Aspergillus fumigatus; assay: Induction of change in hypothetical protein locus AFUA_8G07100 level in iTRAQ-116 labelled secreted fraction of drug-susceptible Aspergillus fumigatus KU80 delta-akuB at 0.12 ug/ml after 48 hrs in YPD medium by MS (MS/MS) analysis relative to control; assay type: functional; in short: as §1
[3] = test system: Aspergillus fumigatus; assay: Induction of change in large subunit ribosomal protein L3 gene expression in drug-susceptible Aspergillus fumigatus KU80 delta-akuB at 0.12 ug/ml after 24 hrs in YPD medium by microarray analysis relative to control; assay type: functional
In short: (§2)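 Mycelia grown from 1 × 10⁵ conidia/ml in YPD at 37°C, 225 rpm, with or without 0.12 μg/ml caspofungin. Total RNA extracted, DNase-treated; 2 μg labelled per TIGR SOP M007 for whole-genome array hybridization. Three independent experiments with dye flip (6 replicates); >2-fold change deemed significant.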

[4] = test system: Aspergillus fumigatus; assay: Induction of change in Ribosomal protein S13p/S18e protein level in iTRAQ114 labelled cell wall fraction of drug-susceptible Aspergillus fumigatus KU80 delta-akuB at 0.12 ug/ml after 24 hrs in YPD medium by MS (MS/MS) analysis relative to control; assay type: functional
In short: (§3)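 Conidia at 1 × 10⁵/ml grown shaking at 37°C in YPD with or without 0.12 μg/ml caspofungin; mycelia filtered at 24 or 48 h. Secreted fraction taken from the filtrate; cell wall/plasma membrane pellet recovered after French-press lysis and a 5,000 × g spin. Proteins trypsin-digested and iTRAQ-labelled, drug vs no-drug channels at each time, then 2D LC-MS/MS. Protein ratio is the median of ratios from uniquely assigned peptides after median normalization.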

[5] = test system: Aspergillus fumigatus; assay: Induction of change in ATP citrate lyase, subunit 1, putative protein level in iTRAQ114 labelled secreted fraction of drug-susceptible Aspergillus fumigatus KU80 delta-akuB at 0.12 ug/ml after 24 hrs in YPD medium by MS (MS/MS) analysis relative to control; assay type: functional; in short: as §3
[6] = test system: Aspergillus fumigatus; assay: Induction of change in conserved hypothetical gene locus AFUA_5G03010 expression in drug-susceptible Aspergillus fumigatus KU80 delta-akuB at 0.12 ug/ml after 24 hrs in YPD medium by microarray analysis relative to control; assay type: functional
In short: (§4)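 Mycelia grown in YPD ± 0.12 μg/ml caspofungin (1 × 10⁵ conidia/ml, 37°C, shaking) and harvested at 24 or 48 h. Total RNA extracted, DNase-treated and quality-checked; 2 μg labelled per TIGR SOP M007 and hybridized to whole-genome arrays. Three independent experiments with dye flip (6 replicates); drug vs untreated fold change.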

[7] = test system: Aspergillus fumigatus; assay: Induction of change in ribosomal protein L26 gene expression in drug-susceptible Aspergillus fumigatus KU80 delta-akuB at 0.12 ug/ml after 24 hrs in YPD medium by microarray analysis relative to control; assay type: functional; in short: as §2
[8] = test system: Aspergillus fumigatus; assay: Induction of change in plasma membrane H -ATPase protein level in iTRAQ-116 labelled secreted fraction of drug-susceptible Aspergillus fumigatus KU80 delta-akuB at 0.12 ug/ml after 48 hrs in YPD medium by MS (MS/MS) analysis relative to control; assay type: functional; in short: as §1
[9] = test system: Aspergillus fumigatus; assay: Antifungal activity against drug-susceptible Aspergillus fumigatus KU80 delta-akuB assessed as change in hyphal morphology by YPD medium; assay type: functional; conditions: read-out: MEC
In short: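 Broth microdilution per CLSI M38-A2, in triplicate, in YPD broth (2% yeast extract, 4% peptone, 4% dextrose); minimum effective concentration read as the lowest drug concentration giving a significant change in hyphal morphology visible by eye. Caspofungin dissolved in sterile water.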

[10] = test system: Aspergillus fumigatus; assay: Induction of change in hypothetical gene locus AFUA_6G02310 expression in drug-susceptible Aspergillus fumigatus KU80 delta-akuB at 0.12 ug/ml after 24 hrs in YPD medium by microarray analysis relative to control; assay type: functional; in short: as §4
[11] = test system: Aspergillus fumigatus; assay: Induction of change in cell wall protein PhiA protein level in iTRAQ-116 labelled secreted fraction of drug-resistant Aspergillus fumigatus EMFR-S678P at 0.12 ug/ml after 48 hrs in YPD medium by MS (MS/MS) analysis relative to control; assay type: functional, organism-based
In short: (§5)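 Conidia at 1 × 10⁵/ml were grown at 37°C, shaking at 225 rpm, in YPD with or without 0.12 μg/ml caspofungin for 24 or 48 h. The culture filtrate was kept as the secreted fraction. Mycelia were lysed by French press in HEPES/glycerol/EDTA/PMSF/DTT buffer, and the 5,000 × g pellet was washed to give CW/PM. Proteins were reduced, alkylated and trypsin-digested at 37°C overnight, then iTRAQ-labelled and run by 2D LC-MS/MS. Ratios are the median of unique-peptide ratios, median-normalized, versus the no-drug control.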

[12] = test system: Aspergillus fumigatus; assay: Induction of change in 14-3-3 family protein ArtA, putative protein level in iTRAQ-116 labelled secreted fraction of drug-susceptible Aspergillus fumigatus KU80 delta-akuB at 0.12 ug/ml after 48 hrs in YPD medium by MS (MS/MS) analysis relative to control; assay type: functional; in short: as §3
[13] = test system: Aspergillus fumigatus; assay: Induction of change in 60s ribosomal protein l21 protein level in iTRAQ114 labelled secreted fraction of drug-susceptible Aspergillus fumigatus KU80 delta-akuB at 0.12 ug/ml after 24 hrs in YPD medium by MS (MS/MS) analysis relative to control; assay type: functional; in short: as §3
[14] = test system: Aspergillus fumigatus; assay: Induction of change in extracellular thaumatin domain protein, putative gene expression in drug-susceptible Aspergillus fumigatus KU80 delta-akuB at 0.12 ug/ml after 48 hrs in YPD medium by microarray analysis relative to control; assay type: functional; in short: as §4
[15] = test system: Aspergillus fumigatus; assay: Induction of change in glycine-rich RNA-binding protein, putative protein level in iTRAQ-118 labelled cell wall fraction of drug-resistant Aspergillus fumigatus EMFR-S678P at 0.12 ug/ml after 24 hrs in YPD medium by MS (MS/MS) analysis relative to control; assay type: functional; in short: as §5
[16] = test system: Aspergillus fumigatus; assay: Induction of change in 60S ribosomal protein L27e protein level in iTRAQ-118 labelled cell wall fraction of drug-resistant Aspergillus fumigatus EMFR-S678P at 0.12 ug/ml after 24 hrs in YPD medium by MS (MS/MS) analysis relative to control; assay type: functional; in short: as §5
[17] = test system: Aspergillus fumigatus; assay: Induction of change in molecular chaperone and allergen Mod-E/Hsp90/Hsp1 protein level in iTRAQ-116 labelled secreted fraction of drug-resistant Aspergillus fumigatus EMFR-S678P at 0.12 ug/ml after 48 hrs in YPD medium by MS (MS/MS) analysis relative to control; assay type: functional; in short: as §5
[18] = test system: Aspergillus fumigatus; assay: Antifungal activity against drug-susceptible Aspergillus fumigatus KU80 delta-akuB assessed as reduction in colony size at 0.12 ug/ml; assay type: functional, organism-based

SMILES: CC[C@H](C)C[C@H](C)CCCCCCCCC(=O)N[C@H]1C[C@@H](O)[C@@H](NCCN)NC(=O)[C@@H]2[C@@H](O)CCN2C(=O)[C@H]([C@H](O)CCN)NC(=O)[C@H]([C@H](O)[C@@H](O)c2ccc(O)cc2)NC(=O)[C@@H]2C[C@@H](O)CN2C(=O)[C@H]([C@@H](C)O)NC1=O [CASPOFUNGIN]
- fold change (FC) [1]: 1.4
- fold change (FC) [2]: 2.1
- fold change (FC) [3]: 3.5
- fold change (FC) [4]: 2.3
- fold change (FC) [5]: 3.2
- fold change (FC) [6]: 5.6
- fold change (FC) [7]: 5.3
- fold change (FC) [8]: -1.7
- minimal effective concentration [9]: 0.19 µg/mL
- fold change (FC) [10]: 3.8
- Activity [11]: inactive
- fold change (FC) [12]: -2
- fold change (FC) [13]: -1
- fold change (FC) [14]: -11.2
- fold change (FC) [15]: 1.52
- fold change (FC) [16]: -1.15
- fold change (FC) [17]: -1.07
- Activity [18]: Active
